Paper PMC8248323 (Clinical Pharmacology in Drug Development, 2021)
Like-named read-outs stand apart in the source and are kept apart here.

Tests used:
[1] = target: T1, P‐gp (Homo sapiens, UniProt P08183); assay: In vitro transporter substrate assessment; type: in vitro ADME
[2] = test system: CYP3A; type: in vitro ADME; details: in vitro
[3] = target: T1, P‐gp; assay: In vitro transporter inhibition; type: in vitro ADME
[4] = target: T2, OATP1B1 (Homo sapiens, UniProt Q9Y6L6); assay: In vitro transporter inhibition; type: in vitro ADME
T2 sequence (Q9Y6L6 whole entry): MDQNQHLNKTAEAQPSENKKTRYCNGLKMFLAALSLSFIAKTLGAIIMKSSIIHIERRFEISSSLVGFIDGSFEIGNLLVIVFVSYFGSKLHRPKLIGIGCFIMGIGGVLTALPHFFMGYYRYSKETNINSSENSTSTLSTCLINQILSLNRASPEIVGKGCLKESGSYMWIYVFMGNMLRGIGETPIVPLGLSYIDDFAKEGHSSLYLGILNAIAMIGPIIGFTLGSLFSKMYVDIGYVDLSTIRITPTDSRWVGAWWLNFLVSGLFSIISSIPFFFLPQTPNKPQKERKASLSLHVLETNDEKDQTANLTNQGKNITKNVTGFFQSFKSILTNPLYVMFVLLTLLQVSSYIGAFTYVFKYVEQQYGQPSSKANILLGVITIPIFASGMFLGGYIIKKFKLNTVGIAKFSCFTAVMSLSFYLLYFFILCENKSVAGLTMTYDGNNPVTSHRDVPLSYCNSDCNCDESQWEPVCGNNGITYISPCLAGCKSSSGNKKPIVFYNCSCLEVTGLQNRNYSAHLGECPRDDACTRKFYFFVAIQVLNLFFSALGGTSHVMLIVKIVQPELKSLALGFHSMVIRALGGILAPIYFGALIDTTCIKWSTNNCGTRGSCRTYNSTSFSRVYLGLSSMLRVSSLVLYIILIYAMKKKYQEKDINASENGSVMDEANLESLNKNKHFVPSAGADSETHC

[5] = target: bile salt export pump (Homo sapiens, UniProt O95342); assay: In vitro transporter inhibition; type: in vitro ADME
[6] = target: CYP2C8 (Homo sapiens, UniProt P10632); assay: In vitro CYP inhibition; type: in vitro ADME
Sequence of CYP2C8 (P10632 whole entry): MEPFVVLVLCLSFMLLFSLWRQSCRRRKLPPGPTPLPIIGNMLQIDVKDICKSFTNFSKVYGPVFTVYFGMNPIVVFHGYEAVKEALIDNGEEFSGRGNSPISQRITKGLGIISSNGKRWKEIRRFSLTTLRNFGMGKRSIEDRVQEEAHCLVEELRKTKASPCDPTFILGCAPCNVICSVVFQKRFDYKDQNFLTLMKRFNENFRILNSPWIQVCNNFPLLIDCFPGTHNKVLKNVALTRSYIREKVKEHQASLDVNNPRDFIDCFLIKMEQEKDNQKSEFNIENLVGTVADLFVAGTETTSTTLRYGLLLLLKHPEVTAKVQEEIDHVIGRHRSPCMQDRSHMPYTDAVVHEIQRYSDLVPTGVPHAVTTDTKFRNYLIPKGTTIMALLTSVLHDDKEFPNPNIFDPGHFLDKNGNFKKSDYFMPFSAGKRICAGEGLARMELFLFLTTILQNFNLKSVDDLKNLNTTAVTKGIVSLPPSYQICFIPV

[7] = target: CYP2A6 (Homo sapiens, UniProt P11509); assay: In vitro CYP inhibition; type: in vitro ADME
Sequence of CYP2A6 (P11509 whole entry): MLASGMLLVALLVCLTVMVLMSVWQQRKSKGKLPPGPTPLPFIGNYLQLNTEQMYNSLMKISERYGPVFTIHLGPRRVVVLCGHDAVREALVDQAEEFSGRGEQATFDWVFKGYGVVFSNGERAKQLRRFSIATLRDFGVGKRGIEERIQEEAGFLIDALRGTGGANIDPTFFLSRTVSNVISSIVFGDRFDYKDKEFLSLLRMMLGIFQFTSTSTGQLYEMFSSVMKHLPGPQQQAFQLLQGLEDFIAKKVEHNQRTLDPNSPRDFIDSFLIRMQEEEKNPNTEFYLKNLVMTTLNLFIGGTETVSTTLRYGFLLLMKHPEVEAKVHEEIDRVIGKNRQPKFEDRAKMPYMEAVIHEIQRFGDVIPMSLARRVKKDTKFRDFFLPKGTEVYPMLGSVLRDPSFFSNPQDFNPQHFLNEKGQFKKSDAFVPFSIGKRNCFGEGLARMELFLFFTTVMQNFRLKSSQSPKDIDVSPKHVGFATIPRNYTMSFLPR

[8] = target: CYP2B6 (Homo sapiens, UniProt P20813); type: in vitro ADME; details: in vitro
[9] = test system: CYP3A; assay: in vitro; type: in vitro ADME
[10] = target: OCT2 (Homo sapiens, UniProt O15244); assay: In vitro transporter inhibition; type: in vitro ADME
[11] = target: OCT1 (Homo sapiens, UniProt O15245); assay: In vitro transporter inhibition; type: in vitro ADME
[12] = test system: CYP3A; type: in vitro ADME; details: in vitro metabolism studies; unpublished data
[13] = target: T3, OATP1B3 (Homo sapiens, UniProt Q9NPD5); assay: In vitro transporter substrate assessment; type: in vitro ADME
T3 sequence (Q9NPD5 whole entry): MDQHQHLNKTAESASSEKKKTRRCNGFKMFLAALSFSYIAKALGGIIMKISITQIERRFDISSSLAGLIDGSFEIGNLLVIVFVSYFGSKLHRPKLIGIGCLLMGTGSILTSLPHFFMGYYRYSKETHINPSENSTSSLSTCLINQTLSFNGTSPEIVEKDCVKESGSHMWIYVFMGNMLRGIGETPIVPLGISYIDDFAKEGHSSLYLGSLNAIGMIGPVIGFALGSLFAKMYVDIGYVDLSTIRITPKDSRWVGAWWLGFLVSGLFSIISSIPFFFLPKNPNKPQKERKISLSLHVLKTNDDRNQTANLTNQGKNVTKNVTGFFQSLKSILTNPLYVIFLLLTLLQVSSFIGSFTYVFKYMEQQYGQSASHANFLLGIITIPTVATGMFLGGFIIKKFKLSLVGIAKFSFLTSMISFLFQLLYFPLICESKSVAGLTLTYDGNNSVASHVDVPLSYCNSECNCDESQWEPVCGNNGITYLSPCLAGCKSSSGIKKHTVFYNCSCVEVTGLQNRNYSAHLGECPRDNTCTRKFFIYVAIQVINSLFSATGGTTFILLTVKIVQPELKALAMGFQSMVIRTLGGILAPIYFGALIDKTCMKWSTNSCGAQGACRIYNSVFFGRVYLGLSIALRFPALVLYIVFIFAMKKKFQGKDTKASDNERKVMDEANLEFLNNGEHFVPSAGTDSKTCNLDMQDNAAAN

[14] = Phase 1 DDI study 012: lemborexant plasma PK with/without fluconazole; type: in vivo, human; details: for AUC: human, plasma
[15] = target: BCRP (Homo sapiens, UniProt Q9UNQ0); assay: In vitro transporter substrate assessment; type: in vitro ADME
[16] = target: CYP1A2 (Homo sapiens, UniProt P05177); assay: In vitro CYP inhibition; type: in vitro ADME
[17] = target: CYP2D6 (Homo sapiens, UniProt P10635); assay: In vitro CYP inhibition; type: in vitro ADME
[18] = target: MATE2‐K (Homo sapiens, UniProt Q86VL8); assay: In vitro transporter inhibition; type: in vitro ADME
Sequence of MATE2‐K (Q86VL8 1-566 isoform Q86VL8-3): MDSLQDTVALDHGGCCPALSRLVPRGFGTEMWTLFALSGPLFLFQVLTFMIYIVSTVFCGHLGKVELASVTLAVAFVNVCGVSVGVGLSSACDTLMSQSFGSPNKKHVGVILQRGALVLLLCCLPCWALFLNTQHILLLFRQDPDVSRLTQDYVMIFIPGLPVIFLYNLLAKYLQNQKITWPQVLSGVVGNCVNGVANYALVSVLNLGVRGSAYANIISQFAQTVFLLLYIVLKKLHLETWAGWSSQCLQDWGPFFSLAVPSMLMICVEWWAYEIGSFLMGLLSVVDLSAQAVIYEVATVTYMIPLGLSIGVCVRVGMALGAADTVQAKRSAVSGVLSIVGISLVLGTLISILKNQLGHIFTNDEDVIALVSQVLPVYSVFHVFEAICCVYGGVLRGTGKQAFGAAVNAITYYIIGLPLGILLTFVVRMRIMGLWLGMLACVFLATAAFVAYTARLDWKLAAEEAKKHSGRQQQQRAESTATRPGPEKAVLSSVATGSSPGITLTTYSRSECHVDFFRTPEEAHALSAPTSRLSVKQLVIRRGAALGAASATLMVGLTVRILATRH

[19] = target: T2, OATP1B1; assay: In vitro transporter substrate assessment; type: in vitro ADME
[20] = Safety assessments in phase 1 DDI studies 004 and 012; type: in vivo, human
Summary of the method: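 Two open-label single-site phase 1 studies in healthy adults, morning dosing. Test compound 10 mg was given alone and with a strong CYP3A inhibitor (200 mg) or inducer (600 mg) daily for 20 days, or with a moderate CYP3A inhibitor (400 mg, then 200 mg daily). It was also given daily for 13 days around CYP3A/CYP2B6 probe substrates. All treatment-emergent and serious AEs were recorded, with serum chemistry, hematology and urinalysis.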

[21] = Phase 1 DDI study 004 part B: midazolam; details: clinically relevant concentrations, daily dosing up to 10 mg
[22] = Phase 1 DDI study 004 part A: lemborexant plasma PK with/without rifampin; type: in vivo, human
[23] = type: in vivo, human; details: for estimated lemborexant exposure: population PK model
[24] = target: CYP2C9 (Homo sapiens, UniProt P11712); assay: In vitro CYP inhibition; type: in vitro ADME
Sequence of CYP2C9 (P11712 whole entry): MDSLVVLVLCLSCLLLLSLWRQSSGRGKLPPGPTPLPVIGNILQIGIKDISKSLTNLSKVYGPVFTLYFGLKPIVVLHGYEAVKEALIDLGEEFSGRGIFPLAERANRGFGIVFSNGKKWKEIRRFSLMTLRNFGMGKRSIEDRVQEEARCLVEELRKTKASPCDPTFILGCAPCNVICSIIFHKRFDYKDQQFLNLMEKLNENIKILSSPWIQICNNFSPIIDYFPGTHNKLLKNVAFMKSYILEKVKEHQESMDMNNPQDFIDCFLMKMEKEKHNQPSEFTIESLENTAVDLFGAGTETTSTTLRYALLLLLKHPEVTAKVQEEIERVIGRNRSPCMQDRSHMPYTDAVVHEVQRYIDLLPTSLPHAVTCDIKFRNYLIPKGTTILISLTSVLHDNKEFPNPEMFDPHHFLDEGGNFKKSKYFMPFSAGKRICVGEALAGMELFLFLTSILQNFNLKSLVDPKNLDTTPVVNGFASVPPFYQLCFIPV

[25] = target: T3, OATP1B3; assay: In vitro transporter inhibition; type: in vitro ADME
[26] = target: OAT3 (Homo sapiens, UniProt Q8TCC7); assay: In vitro transporter inhibition; type: in vitro ADME
[27] = test system: CYP2B6; type: in vitro ADME; details: in vitro
[28] = Phase 1 DDI study 004 part A: lemborexant plasma PK with/without itraconazole; type: in vivo, human
[29] = coadministration with fluconazole
[30] = lemborexant + fluconazole / lemborexant alone
[31] = rifampin cohort, N = 15, lemborexant alone days 1‐14, with rifampin days 22‐35
[32] = lemborexant + rifampin / lemborexant alone
[33] = coadministration with itraconazole
[34] = lemborexant + itraconazole / lemborexant alone

T1 sequence (P08183 whole entry): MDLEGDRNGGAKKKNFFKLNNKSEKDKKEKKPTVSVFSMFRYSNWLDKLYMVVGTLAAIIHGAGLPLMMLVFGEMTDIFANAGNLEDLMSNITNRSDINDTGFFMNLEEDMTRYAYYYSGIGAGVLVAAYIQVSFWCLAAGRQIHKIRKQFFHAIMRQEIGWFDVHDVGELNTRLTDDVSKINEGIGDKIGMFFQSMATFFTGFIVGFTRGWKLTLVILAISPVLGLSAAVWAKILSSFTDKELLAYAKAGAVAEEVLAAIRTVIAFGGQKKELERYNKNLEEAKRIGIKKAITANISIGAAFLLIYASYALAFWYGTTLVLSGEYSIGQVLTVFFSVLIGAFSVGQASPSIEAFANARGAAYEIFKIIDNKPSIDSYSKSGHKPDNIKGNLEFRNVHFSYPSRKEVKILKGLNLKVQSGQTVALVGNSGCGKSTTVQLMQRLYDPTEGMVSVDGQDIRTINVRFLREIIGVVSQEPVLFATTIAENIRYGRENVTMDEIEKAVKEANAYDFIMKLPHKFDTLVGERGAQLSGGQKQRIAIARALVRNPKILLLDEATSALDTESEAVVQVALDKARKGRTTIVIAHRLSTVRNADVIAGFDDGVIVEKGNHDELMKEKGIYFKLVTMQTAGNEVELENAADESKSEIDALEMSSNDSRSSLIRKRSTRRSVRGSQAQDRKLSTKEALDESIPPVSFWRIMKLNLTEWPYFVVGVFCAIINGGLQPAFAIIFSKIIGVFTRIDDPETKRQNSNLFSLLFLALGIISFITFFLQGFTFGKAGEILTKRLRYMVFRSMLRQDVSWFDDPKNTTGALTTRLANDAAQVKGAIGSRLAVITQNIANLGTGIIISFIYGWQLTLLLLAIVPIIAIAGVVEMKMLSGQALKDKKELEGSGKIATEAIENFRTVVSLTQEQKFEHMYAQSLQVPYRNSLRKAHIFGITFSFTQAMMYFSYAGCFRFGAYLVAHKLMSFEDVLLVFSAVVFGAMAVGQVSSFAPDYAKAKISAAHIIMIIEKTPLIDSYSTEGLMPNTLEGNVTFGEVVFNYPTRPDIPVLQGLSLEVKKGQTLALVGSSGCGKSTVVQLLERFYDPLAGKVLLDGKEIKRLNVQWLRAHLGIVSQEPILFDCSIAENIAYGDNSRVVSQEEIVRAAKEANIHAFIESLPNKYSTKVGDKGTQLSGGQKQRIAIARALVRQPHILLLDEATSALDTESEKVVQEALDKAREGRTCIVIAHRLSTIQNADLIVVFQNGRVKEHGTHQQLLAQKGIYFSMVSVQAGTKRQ

## Cc1ncc(OC[C@@]2(c3cccc(F)c3)C[C@H]2C(=O)Nc2ccc(F)cn2)c(C)n1 [Lemborexant, (1R,2S)‐2‐{[(2,4‐dimethylpyrimidin‐5‐yl)oxy]methyl}‐2‐(3‐fluorophenyl)‐N‐(5‐fluoropyridin‐2‐yl)cyclopropanecarboxamide]
[1]
  substrate of P‐gp: potential poor substrate
[2]
  induction of CYP3A: have the potential to induce
[3]
  inhibition of P‐gp: do not inhibit
[4]
  inhibition of OATP1B1: do not inhibit
[5]
  inhibition of bile salt export pump: do not inhibit
[6]
  inhibition of CYP2C8: do not inhibit
[7]
  inhibition of CYP2A6: do not inhibit
[8]
  inhibition of CYP2B6: do not inhibit
[9]
  KI (inactivation): 25.2 µM
  inhibition at 30 μmol/L: 61.5%
  kinact: 0.000838 s⁻¹
[10]
  inhibition of OCT2: do not inhibit
[11]
  inhibition of OCT1: do not inhibit
[12]
  metabolic pathway: predominantly metabolized by the cytochrome P450 3A (CYP3A) pathway
[13]
  substrate of OATP1B3: neither lemborexant nor M10 was a substrate
[14]; [29]
  increase in lemborexant AUC0–inf: ~4 fold
  increase in lemborexant Cmax: 1.6 fold
[14]; AUC0‐inf, Geometric LSM, lemborexant 10 mg + fluconazole 200 mg, n = 12
  AUC: 1560 ng·h/mL
[14]; AUC0‐inf, Mean (SD), lemborexant 10 mg + fluconazole 200 mg
  AUC: 1540 ng·h/mL
[14]; AUC0‐t, Geometric LSM, lemborexant 10 mg + fluconazole 200 mg once daily, n = 14
  AUC: 1330 ng·h/mL
[14]; AUC0‐t, Mean (SD), lemborexant 10 mg + fluconazole 200 mg
  AUC: 1360 ng·h/mL
[14]; [30]
  AUC0‐inf, Geometric Mean Ratio (90%CI): 4.175 (3.828‐4.553)
  AUC0‐t, Geometric Mean Ratio (90%CI): 3.759 (3.486‐4.053)
  Cmax, Geometric Mean Ratio (90%CI): 1.622 (1.336‐1.969)
[15]
  substrate of BCRP: neither lemborexant nor M10 was a substrate
[16]
  inhibition of CYP1A2: do not inhibit
[17]
  inhibition of CYP2D6: do not inhibit
[18]
  inhibition of MATE2‐K: do not inhibit
[19]
  substrate of OATP1B1: neither lemborexant nor M10 was a substrate
[20]; across the phase 1 studies
  subjects who experienced sleep paralysis: 4 subjects
[20]; all cases
  time of sleep paralysis after lemborexant dosing: ≤ 1 h
[20]; all cases, resolved, no discontinuation
  severity of sleep paralysis: mild
[20]; phase 1 DDI studies
  changes in laboratory values, vital signs, electrocardiograms, or physical examination findings: no clinically important changes
[20]; phase 1 studies
  tolerability: generally well tolerated
[20]; [31]
  AEs: 4 (26.7) n (%)
  AEs leading to study discontinuation: 0 n (%)
  AEs, Mild: 4 (26.7) n (%)
  AEs, Moderate: 0 n (%)
  AEs, Severe: 0 n (%)
  Death: 0 n (%)
  SAEs: 0 n (%)
  Treatment‐related AEs: 2 (13.3) n (%)
[21]
  clinical effect on CYP2B6: has the potential to induce CYP2B6
[22]; coadministration with rifampin
  decrease in lemborexant AUC0‐inf: > 90%
  decrease in lemborexant Cmax: > 90%
[22]; human, plasma, 10 mg
  half-life: 45.6 h
[22]; human, plasma, 10 mg, AUC0‐inf, Geometric LSM, lemborexant 10 mg alone, n = 15, rifampin cohort
  AUC: 389 ng·h/mL
[22]; human, plasma, 10 mg, AUC0‐inf, Mean (SD), lemborexant 10 mg alone, rifampin cohort
  AUC: 428 ng·h/mL
[22]; human, plasma, 10 mg, AUC0‐t, Mean (SD), lemborexant 10 mg alone, rifampin cohort
  AUC: 409 ng·h/mL
[22]; human, plasma, 10 mg, Geometric LSM, lemborexant 10 mg alone, n = 15, rifampin cohort
  Cmax: 55.5 ng/mL
[22]; human, plasma, 10 mg, Mean (SD), lemborexant 10 mg alone, rifampin cohort
  Cmax: 58.9 ng/mL
[22]; human, plasma, AUC0‐inf, Geometric LSM, lemborexant 10 mg + rifampin 600 mg, n = 9
  AUC: 13.4 ng·h/mL
[22]; human, plasma, AUC0‐inf, Mean (SD), lemborexant 10 mg + rifampin 600 mg
  AUC: 15.8 ng·h/mL
[22]; human, plasma, AUC0‐t, Geometric LSM, lemborexant 10 mg + rifampin 600 mg once daily, n = 15
  AUC: 12.3 ng·h/mL
[22]; human, plasma, AUC0‐t, Mean (SD), lemborexant 10 mg + rifampin 600 mg
  AUC: 13.5 ng·h/mL
[22]; human, plasma, Geometric LSM, lemborexant 10 mg + rifampin 600 mg, n = 15
  Cmax: 4.7 ng/mL
[22]; human, plasma, Mean (SD), lemborexant 10 mg + rifampin 600 mg
  Cmax: 5.3 ng/mL
[22]; [32]
  AUC0‐inf, Geometric Mean Ratio (90%CI): 0.034 (0.026‐0.045)
  AUC0‐t, Geometric Mean Ratio (90%CI): 0.033 (0.027‐0.040)
  Cmax, Geometric Mean Ratio (90%CI): 0.085 (0.067‐0.107)
[23]; average, with versus without weak CYP3A inhibitors
  higher exposure with weak CYP3A inhibitors: 30%
[23]; subjects coadministered weak CYP3A inhibitors, n = 15, studies 303 and 304
  estimated lemborexant exposure: 420 ng·h/mL
[23]; subjects not coadministered weak CYP3A inhibitors, n = 257, studies 303 and 304
  estimated lemborexant exposure: 330 ng·h/mL
[23]; with versus without weak CYP3A inhibitors
  degree of CYP3A inhibition (exposure ratio): 1.3 fold
[24]
  inhibition of CYP2C9: do not inhibit
[25]
  inhibition of OATP1B3: do not inhibit
[26]
  inhibition of OAT3: do not inhibit
[27]
  induction of CYP2B6: have the potential to induce
[28]; [33]
  increase in lemborexant AUC0–inf: 3.7 fold
  increase in lemborexant Cmax: 1.4 fold
[28]; human, plasma, 10 mg
  half-life: 54.4 h
[28]; human, plasma, 10 mg, AUC0‐inf, Geometric LSM, lemborexant 10 mg alone, n = 15, itraconazole cohort
  AUC: 433 ng·h/mL
[28]; human, plasma, 10 mg, AUC0‐inf, Mean (SD), lemborexant 10 mg alone, itraconazole cohort
  AUC: 464 ng·h/mL
[28]; human, plasma, 10 mg, AUC0‐t, Mean (SD), lemborexant 10 mg alone, itraconazole cohort
  AUC: 437 ng·h/mL
[28]; human, plasma, AUC0‐inf, Geometric LSM, lemborexant 10 mg + itraconazole 200 mg, n = 11
  AUC: 1600 ng·h/mL
[28]; human, plasma, AUC0‐inf, Mean (SD), lemborexant 10 mg + itraconazole 200 mg
  AUC: 1640 ng·h/mL
[28]; human, plasma, AUC0‐t, Geometric LSM, lemborexant 10 mg + itraconazole 200 mg once daily, n = 14
  AUC: 1480 ng·h/mL
[28]; human, plasma, AUC0‐t, Mean (SD), lemborexant 10 mg + itraconazole 200 mg
  AUC: 1540 ng·h/mL
[28]; human, plasma, Cmax, Mean (SD), lemborexant 10 mg + itraconazole 200 mg
  Cmax: 75 ng/mL
[28]; [34]
  AUC0‐inf, Geometric Mean Ratio (90%CI): 3.702 (3.183‐4.306)
  AUC0‐t, Geometric Mean Ratio (90%CI): 3.605 (3.122‐4.162)
  Cmax, Geometric Mean Ratio (90%CI): 1.360 (1.181‐1.567)
